Results published in PMC4096040 (The Journal of endocrinology, 2012).

Assays:
INS-1 cells [1] = assay: Pan caspase activity; type: cell-based; details: 18.25 μM t-BHP alone, compared with the control group, Fig. 4C
INS-1 cells [2] = assay: Mitochondrial cytochrome c release; type: cell-based; details: 18.25 μM t-BHP alone, 72 h, Fig. 4A
Method in brief: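 INS-1 cells (100 000/well) were left untreated, given 18.25 μM t-BHP alone, or given t-BHP with 10 μM test compound for 72 h. They were processed according to the kit protocol, with cytochrome c labelled by FITC and nuclei by DAPI. Fluorescence microscopy followed, scoring loss of green signal as cytochrome c release.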

INS-1 cells [3] = assay: JC-1 Mitochondrial Membrane Potential Assay; type: cell-based; details: 18.25 μM t-BHP alone, 48 h, Fig. 2C
[4] = tested on: NEP 24.11, known as neprilysin; details: products include GLP1(28–36)amide; ref Hupe-Sodmann et al. 1995; cited from earlier work
[5] = tested on: diaminopeptidyl peptidase-4 (DPP4); details: removal of the N-terminal two amino acids; ref Lovshin & Drucker 2009; cited from earlier work

Molecule | caspase activity, stressor alone (INS-1 cells [1]) | cytochrome c release, stressor alone (INS-1 cells [2]) | mitochondrial potential, stressor alone (INS-1 cells [3]) | cleavage by NEP 24.11 [4] | T1/2 of modification to GLP1(9–36)amide by DPP4 [5] [min]
CC(C)(C)OO [t-BHP, tert-butyl hydro-peroxide] | significant increase in caspase-3 activity | stimulated cytochrome c release | loss of mitochondrial potential | – | –
GLP1(7–36)amide: 30 amino acid insulinotropic form of GLP1, known GLP1 receptor agonist | – | – | – | cleaves GLP1(7–36)amide into several smaller peptides | 1 to 2
